Active and inactive are the calls of the source. The calls are words filed in the database; no cut-off is given here.
Experiments:
Eimeria tenella [1] = experiment: Antiparasitic activity against Eimeria tenella at 50 ppm administered orally through feed after 7 days; assay type: functional
Summary of the method: (§1)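 Each compound was given orally in the feed, and its anticoccidial activity was ranked in a seven-day efficacy model. Each Eimeria species got its own quantitative measure.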

Eimeria acervulina [2] = experiment: Antiparasitic activity against Eimeria acervulina at 50 ppm administered orally through feed after 7 days; assay type: functional; summary of the method: as §1
Eimeria mitis [3] = experiment: Antiparasitic activity against Eimeria mitis at 50 ppm administered orally through feed after 7 days; assay type: functional; summary of the method: as §1
[4] = biological target: cGMP-dependent protein kinase (Eimeria tenella, UniProt Q8MMZ8); experiment: Inhibition of Eimeria tenella parasite-specific cGMP-dependent protein kinase
Eimeria maxima [5] = experiment: Antiparasitic activity against Eimeria maxima at 50 ppm administered orally through feed after 7 days; assay type: functional; summary of the method: as §1
Eimeria tenella [6] = experiment: Antiparasitic activity against Eimeria tenella at 6 ppm administered orally through feed after 7 days; assay type: functional; summary of the method: as §1
Eimeria acervulina [7] = experiment: Antiparasitic activity against Eimeria acervulina at 6 ppm administered orally through feed after 7 days; assay type: functional; summary of the method: as §1
Eimeria maxima [8] = experiment: Antiparasitic activity against Eimeria maxima at 6 ppm administered orally through feed after 7 days; assay type: functional; summary of the method: as §1
Eimeria mitis [9] = experiment: Antiparasitic activity against Eimeria mitis at 6 ppm administered orally through feed after 7 days; assay type: functional; summary of the method: as §1

Sequence of cGMP-dependent protein kinase (Q8MMZ8 whole entry): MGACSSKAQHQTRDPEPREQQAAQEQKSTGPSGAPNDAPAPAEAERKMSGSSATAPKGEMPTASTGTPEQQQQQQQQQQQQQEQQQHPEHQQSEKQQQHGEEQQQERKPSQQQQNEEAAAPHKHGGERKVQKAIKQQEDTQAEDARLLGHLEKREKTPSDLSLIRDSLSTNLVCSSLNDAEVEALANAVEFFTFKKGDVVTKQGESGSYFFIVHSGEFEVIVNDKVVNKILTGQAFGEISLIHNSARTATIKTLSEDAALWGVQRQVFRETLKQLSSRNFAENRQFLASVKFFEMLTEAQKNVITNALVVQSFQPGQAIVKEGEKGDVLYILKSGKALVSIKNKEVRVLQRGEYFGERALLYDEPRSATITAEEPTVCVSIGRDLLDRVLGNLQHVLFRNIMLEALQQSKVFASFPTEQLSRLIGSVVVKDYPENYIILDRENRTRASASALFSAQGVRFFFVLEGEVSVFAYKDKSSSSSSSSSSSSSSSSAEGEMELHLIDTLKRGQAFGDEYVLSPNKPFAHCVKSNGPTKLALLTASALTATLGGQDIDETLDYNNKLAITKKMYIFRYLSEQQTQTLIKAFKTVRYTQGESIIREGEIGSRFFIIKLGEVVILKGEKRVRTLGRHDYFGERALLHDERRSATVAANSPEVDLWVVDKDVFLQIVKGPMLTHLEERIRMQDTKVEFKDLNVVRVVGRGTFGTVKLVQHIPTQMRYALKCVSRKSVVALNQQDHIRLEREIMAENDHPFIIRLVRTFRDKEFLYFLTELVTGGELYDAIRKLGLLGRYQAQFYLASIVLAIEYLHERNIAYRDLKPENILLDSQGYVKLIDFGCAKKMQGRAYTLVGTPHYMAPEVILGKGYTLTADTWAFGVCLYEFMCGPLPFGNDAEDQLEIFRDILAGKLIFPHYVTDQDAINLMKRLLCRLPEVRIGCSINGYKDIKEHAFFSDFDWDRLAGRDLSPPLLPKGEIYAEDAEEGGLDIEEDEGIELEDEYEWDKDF

Question: Which results are given for `CN1CCN(c2ccc3c(-c4ccncc4)c(-c4ccc(F)cc4)[nH]c3c2)CC1`?
Answer: Activity (Eimeria tenella [1]): <50%; Activity (Eimeria acervulina [2]): <50%; Activity (Eimeria mitis [3]): <50%

Question: What does the source list for `OCCN1CCC(c2ccc3c(-c4ccncn4)c(-c4ccc(F)cc4)[nH]c3c2)CC1`?
Answer: Activity (Eimeria tenella [1]): 99%; Activity (Eimeria acervulina [2]): 50%; Activity (Eimeria mitis [3]): 100%; IC50 [4]: 0.8 nM; Activity (Eimeria maxima [5]): <50%

Question: With `CN1CCN(Cc2ccc3c(-c4ccncc4)c(-c4ccc(F)cc4)[nH]c3c2)CC1` as the compound, how does the Activity (Eimeria tenella [1]) read?
Answer: 80%

Question: And the Activity (Eimeria acervulina [2])?
Answer: <50%

Question: What about the Activity (Eimeria mitis [3]) of the same compound?
Answer: <50%

Question: And the IC50 [4]?
Answer: 8.9 nM

Question: What does the source list for `CN1CCC(c2ccc3c(-c4ccnc(N)n4)c(-c4ccc(F)cc4)[nH]c3c2)CC1`?
Answer: Activity (Eimeria tenella [1]): 80%; Activity (Eimeria acervulina [2]): <50%; IC50 [4]: 0.22 nM; Activity (Eimeria maxima [5]): <50%

Question: Which Activity (Eimeria tenella [1]) does the source give for `Nc1nccc(-c2c(-c3ccc(F)cc3)[nH]c3cc(C4CCNCC4)ccc23)n1` here?
Answer: <50%

Question: And the Activity (Eimeria acervulina [2])?
Answer: <50%

Question: What about the IC50 [4] of the same compound?
Answer: 0.21 nM

Question: What about the Activity (Eimeria maxima [5]) of the same compound?
Answer: <50%

Question: How did the Activity (Eimeria tenella [1]) turn out when `CN1CC(c2ccc3c(-c4ccncc4)c(-c4ccc(F)cc4)[nH]c3c2)C1` was run?
Answer: 50%

Question: And the Activity (Eimeria acervulina [2])?
Answer: <50%

Question: What about the Activity (Eimeria mitis [3]) of the same compound?
Answer: <50%

Question: What about the IC50 [4] of the same compound?
Answer: 0.62 nM

Question: With `Fc1ccc(-c2[nH]c3cc(N4CCOCC4)ccc3c2-c2ccncc2)cc1` as the compound, how does the Activity (Eimeria tenella [1]) read?
Answer: 50%

Question: And the Activity (Eimeria acervulina [2])?
Answer: <50%

Question: What about the Activity (Eimeria mitis [3]) of the same compound?
Answer: <50%

Question: What about the IC50 [4] of the same compound?
Answer: 9.2 nM

Question: `CN1CCC(c2ccc3c(-c4ccncc4)c(-c4ccc(F)cc4)[nH]c3c2)CC1` was tested. Which Activity (Eimeria tenella [1]) did it give?
Answer: 50%

Question: And the Activity (Eimeria acervulina [2])?
Answer: 99%

Question: And the Activity (Eimeria mitis [3])?
Answer: 99%

Question: What about the IC50 [4] of the same compound?
Answer: 0.15 nM

Question: What about the Activity (Eimeria maxima [5]) of the same compound?
Answer: 50%

Question: For `Nc1nccc(-c2c(-c3ccc(F)cc3)[nH]c3cc(C4CCN(CCO)CC4)ccc23)n1`, which Activity (Eimeria tenella [1]) is on record?
Answer: <50%

Question: What about the Activity (Eimeria acervulina [2]) of the same compound?
Answer: <50%

Question: What about the IC50 [4] of the same compound?
Answer: 0.3 nM

Question: And the Activity (Eimeria maxima [5])?
Answer: <50%

Question: With `CN1CCC(Cc2ccc3c(-c4ccncc4)c(-c4ccc(F)cc4)[nH]c3c2)CC1` as the compound, how does the Activity (Eimeria tenella [1]) read?
Answer: <50%

Question: What about the Activity (Eimeria acervulina [2]) of the same compound?
Answer: <50%

Question: And the Activity (Eimeria mitis [3])?
Answer: 50%

Question: What about the IC50 [4] of the same compound?
Answer: 1.6 nM

Question: With `Fc1ccc(-c2[nH]c3cc(C4CCNCC4)ccc3c2-c2ccncc2)cc1` as the compound, how does the Activity (Eimeria tenella [1]) read?
Answer: <50%

Question: What about the Activity (Eimeria acervulina [2]) of the same compound?
Answer: <50%

Question: What about the Activity (Eimeria mitis [3]) of the same compound?
Answer: <50%

Question: What about the IC50 [4] of the same compound?
Answer: 0.15 nM

Question: What about the Activity (Eimeria maxima [5]) of the same compound?
Answer: <50%

Question: With `Fc1ccc(-c2[nH]c3cc(C4CCNCC4)ccc3c2-c2ccncn2)cc1` as the compound, how does the Activity (Eimeria tenella [1]) read?
Answer: <50%

Question: What about the Activity (Eimeria acervulina [2]) of the same compound?
Answer: <50%

Question: What about the Activity (Eimeria mitis [3]) of the same compound?
Answer: <50%

Question: And the IC50 [4]?
Answer: 0.65 nM

Question: What about the Activity (Eimeria maxima [5]) of the same compound?
Answer: <50%

Question: What does the source list for `CN1CCC(c2ccn3c(-c4ccnc(N)n4)c(-c4ccc(F)cc4)nc3c2)CC1`?
Answer: Activity (Eimeria tenella [6]): 100%; Activity (Eimeria acervulina [7]): 80%; Activity (Eimeria maxima [8]): 100%; Activity (Eimeria mitis [9]): 80%

Question: What does the source list for `CN1CCN(C(=O)c2ccc3[nH]c(-c4ccc(F)cc4)c(-c4ccncc4)c3c2)CC1`?
Answer: Activity (Eimeria tenella [1]): 80%; Activity (Eimeria acervulina [2]): <50%; Activity (Eimeria mitis [3]): inactive; IC50 [4]: 12.7 nM

Question: Which results are given for `CCN1CCC(c2ccc3c(-c4ccncc4)c(-c4ccc(F)cc4)[nH]c3c2)CC1`?
Answer: Activity (Eimeria tenella [1]): 50%; Activity (Eimeria acervulina [2]): <50%; Activity (Eimeria mitis [3]): 80%; IC50 [4]: 0.16 nM; Activity (Eimeria maxima [5]): 80%

Question: `OCCN1CCC(c2ccc3c(-c4ccncc4)c(-c4ccc(F)cc4)[nH]c3c2)CC1` was tested. Which Activity (Eimeria tenella [1]) did it give?
Answer: 50%

Question: What about the Activity (Eimeria acervulina [2]) of the same compound?
Answer: 80%

Question: What about the Activity (Eimeria mitis [3]) of the same compound?
Answer: 80%

Question: What about the IC50 [4] of the same compound?
Answer: 0.1 nM

Question: What about the Activity (Eimeria maxima [5]) of the same compound?
Answer: <50%

Question: Which results are given for `CN1CCC(c2ccc3c(-c4ccncn4)c(-c4ccc(F)cc4)[nH]c3c2)CC1`?
Answer: Activity (Eimeria tenella [1]): <50%; Activity (Eimeria acervulina [2]): 99%; Activity (Eimeria mitis [3]): 50%; IC50 [4]: 0.4 nM; Activity (Eimeria maxima [5]): <50%

From ChEMBL document CHEMBL1153266, “Synthesis and biological activity of anticoccidial agents: 2,3-diarylindoles” (Bioorg Med Chem Lett, 2009)
